# This is a sample that favours compounds with a hit; in the whole collection about 1.9% have one here.
# Rev-erbA mod = Rev-erb alpha (human) modulation | Rev-erbα–FITC-DNA binding, fluorescence polarization, 90 min | P20393 | 370,000 tested, 0.79% active | activity, % at 10 µM;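 active = activity above about 14%, limit read from the data; passing the limit was not always enough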;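 also: 0% = DMSO wells with 35 nM protein and 100% = DMSO wells with 750 nM protein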
# Rce1 inh = inhibitors of yeast Ras-converting enzyme; Q03530; calls only; 290,000 tested, 0.27% active; yeast membranes, quenched prenylated peptide cleavage fluorescence;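 active = fall in fluorescence gain of 50% or more versus controls, with final raw signal at or below 3038400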;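 also: plate controls were neutral control wells for no effect and wells lacking membranes for full effect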
# Target sequence (Q03530 whole entry, looked up): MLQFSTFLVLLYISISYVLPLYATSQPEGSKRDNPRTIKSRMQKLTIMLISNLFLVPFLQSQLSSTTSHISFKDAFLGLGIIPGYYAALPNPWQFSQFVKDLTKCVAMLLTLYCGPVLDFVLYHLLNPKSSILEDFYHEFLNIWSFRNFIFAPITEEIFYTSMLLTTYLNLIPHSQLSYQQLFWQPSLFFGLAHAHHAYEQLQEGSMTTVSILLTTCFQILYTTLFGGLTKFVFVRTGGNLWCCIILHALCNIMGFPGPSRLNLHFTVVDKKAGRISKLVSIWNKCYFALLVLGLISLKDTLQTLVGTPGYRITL
# beta cell repl = induces beta-cell replication in MIN6 cells; proliferation, % at 10 µM; AID 2380; 330,000 tested, 0.29% active; MIN6 cells proliferation, ATPlite luminescence, 48 h; cells starved in 0.2% serum; 100% = growth in 10% serum;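 active = compounds whose signal lies at least 3.5 SD above the mean of all wells on their plate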;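 also: 0% = DMSO-treated cells in low-serum medium and 100% = 10% serum control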
# UCH37 inh = human UCH37 deubiquitinating enzyme inhibition. AID 588478. purified proteasome/UCH37, Ub-AMC cleavage fluorescence. 330,000 tested, 0.33% active. inhibition, % (test concentration not listed). Q9Y5K5;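 active = mean inhibition over replicate wells above about 20%, limit read from the data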;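 also: 0% = compound-free wells with enzyme and 100% = wells lacking proteasome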
# Target sequence (Q9Y5K5 whole entry, looked up): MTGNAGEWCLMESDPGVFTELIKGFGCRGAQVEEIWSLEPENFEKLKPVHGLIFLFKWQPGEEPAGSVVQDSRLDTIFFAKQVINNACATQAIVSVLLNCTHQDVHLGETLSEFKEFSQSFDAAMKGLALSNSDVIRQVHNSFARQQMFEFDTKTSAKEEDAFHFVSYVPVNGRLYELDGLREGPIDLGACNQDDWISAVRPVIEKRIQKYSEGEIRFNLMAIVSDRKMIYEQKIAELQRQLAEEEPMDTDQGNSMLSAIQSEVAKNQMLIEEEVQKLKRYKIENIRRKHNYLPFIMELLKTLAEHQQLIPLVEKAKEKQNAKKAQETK
#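 Material: human UCH37 enzyme supplied as purified proteasome complex. Measure: % inhibition of Ub-AMC cleavage fluorescence. Medium: pH 7.4 Tris-HCl (50 mM) with ovalbumin, ATP-MgCl2, DTT. Times: 30 min preincubation with enzyme, 25 min cleavage at room temperature. Detection: AMC fluorescence intensity at 355/460 nm.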
# PG9 binder = binds the HIV-1 gp120 antibody PG9. TR-FRET gp120-PG9 antibody binding. inhibition, % at 6.7 µM. 360,000 tested, 0.43% active; in the data active = inhibition above about 8.5%
# Yeast superoxide = caloric restriction mimetics inhibiting age-related superoxide in yeast; superoxide response (% of plate mean), % at 10 µM; S. cerevisiae aged cells, superoxide DHE fluorescence; active compounds read low; 330,000 tested, 0.18% active;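 active = superoxide response under a set limit, about three screen SD below normal, cut at about 65% in these data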;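 also: yeast aged for seven days with compound at 30 °C before DHE staining; 100% = average MFI of all compound-treated wells on the plate with controls excluded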
# UCH37 reconfirm = reconfirmed inhibitor of human deubiquitinase UCH37; 480 tested, 27% active; AID 624100; Proteasome-bound UCH37, Ub-AMC cleavage fluorescence; shares compounds with UCH37 inh; inhibition, % at 20 µM;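 active = average inhibition over replicates above about 50%, so the earlier screening hit is confirmed, limit read from the data; inactive = the rest, counted as false positives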;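 also: based on cleavage rate fitted by regression over a 30 min kinetic read; 0% = proteasome plus Ub-AMC and 100% = Ub-AMC without proteasome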
# Numbers without * were called inactive; i = inactive; x = no result given.
SMILES,Rev-erbA mod,Rce1 inh,beta cell repl,UCH37 inh,PG9 binder,Yeast superoxide,UCH37 reconfirm
CN1CCC/C1=C/C=C1\SC(=S)NC1=O,-1,x,x,35*,-14,94,34
C[N+]1(C)CCC(=C2c3ccccc3CC(=O)c3sccc32)CC1,3,i,-3,75*,-4,109,19
CN(C)CCCN(C(=O)c1ccc([N+](=O)[O-])s1)c1nc2cc3c(cc2s1)OCCO3,1,i,-5,56*,-5,73,4
COc1cc(C=NNc2nncc3ccccc23)cc(OC)c1OC,x,x,x,15,x,x,x
Cc1ccc([N+](=O)[O-])cc1-c1ccc(C=NNC(=O)c2cc3c(ccc4ccccc43)o2)o1,x,x,x,6,x,x,x
CN(CC(=O)Nc1ccc(Cl)cc1)C(=O)COc1ncnc2ccccc12,-2,x,2,-3,0,107,x
Cc1[nH][nH]c(=O)c1C(c1c(C)[nH][nH]c1=O)c1cn(Cc2cccc3ccccc23)c2ccccc12,-2,x,-4,83*,-3,108,50
CCn1c(SCC(=O)NN=Cc2cc(OC)c(O)c(OC)c2)nc2ccccc21,x,x,x,1,x,x,x
N#CC(=NNc1ccc([N+](=O)[O-])cc1)C(N)=S,x,x,x,29*,x,x,19
CN1CCN(C2=C(Cl)C(=O)c3ccccc3C2=O)CC1,-23,x,x,97*,-6,x,97*
CC1(C(=O)NN=Cc2ccccc2)CC1(Br)Br (centres undefined),x,x,x,3,x,x,x
COc1ccccc1CNC(=O)CCc1nc2ccccc2c(=O)[nH]1,8,i,0,-1,1,94,x
O=C(CN1CCOCC1)NN=Cc1cccc2ccccc12,x,x,x,7,x,x,x
CCn1c(N)nc2c1c(=O)n(C)c(=O)n2C,-1,i,4,2,-2,110,x
Cc1ccccc1NS(=O)(=O)c1cc(C(=O)NCCC2=CCCCC2)ccc1Cl,-2,i,-6,55*,-1,87,47
Cc1ccc(-c2n[nH]c(=S)n2N=Cc2ccncc2)cc1,x,x,x,5,x,x,x
O=C(C1=C(O)C(=O)N(CCN2CCOCC2)C1c1ccc(Cl)cc1)c1cc2ccccc2o1 (centres undefined),5,i,-4,7,5,102,x
Cc1ccc(-n2c(=O)cc(N3CCc4ccccc4C3)[nH]c2=O)cc1,1,x,-2,34*,-3,85,32
O=C(Nc1ccc2oc(-c3ccccc3)nc2c1)c1ccncc1,-6,i,1,-1,0,99,x
CC(=O)N(C1=C(Cl)C(=O)c2ccccc2C1=O)C1CCCCC1,-9,i,-4,44*,1,123,54*
Cc1ccc(C=NNC(=O)C(NC(=O)c2ccccc2)c2n[nH]c(=O)c3ccccc23)cc1 (centres undefined),x,x,x,0,x,x,x
CN(C[C@H](c1ccccc1)N(C[C@H](Cc1ccccc1)N(CCc1ccccc1)N=O)N=O)N=O,1,i,-4,37*,0,x,9
CC(=NNc1ccc(Cl)cc1)c1ccncc1,x,x,x,4,x,x,x
Cc1[nH][nH]c(=O)c1C(c1c(C)[nH][nH]c1=O)c1cn(C)c2ccccc12,2,x,x,90*,-9,x,57*
CC(=O)[C@H]1[C@@H]2C(=O)N(c3cccc(Cl)c3)C(=O)[C@@H]2[C@H]2c3ccccc3C=CN21,2,i,-4,40*,0,114,-9
SMILES,Rev-erbA mod,Rce1 inh,beta cell repl,UCH37 inh,PG9 binder,Yeast superoxide,UCH37 reconfirm
CCN1/C(=C/C(C)=C/c2sc3ccccc3[n+]2CC)Sc2ccccc21,-10,i,-5,28*,-25,97,22
NS(=O)(=O)c1ccc(N=Nc2ccc(=O)[nH]c2O)cc1,-8,i,x,32*,-6,91,15
CCOC(=O)c1c(N2C(=O)CC(Sc3ccccc3C(=O)O)C2=O)sc(C)c1C (centres undefined),1,i,-2,2,-2,95,x
COc1cc(C(=O)NN=Cc2ccc3c(c2)c2ccccc2n3C)ccc1O,x,x,x,-136,x,x,x
Cc1ccc(C2CC(c3cccs3)=NN2C(=O)CCl)cc1 (centres undefined),-2,i,-6,x,-2,88,x
Cn1c(=O)c2ccccc2n(CC(=O)NCCC2=CCCCC2)c1=O,1,i,0,32*,-1,87,47
COc1ccc(C(C[N+](=O)[O-])c2c(C)[nH]n(-c3ccccc3)c2=O)cc1 (centres undefined),2,i,-6,77*,-4,98,7
COc1ccccc1C=Nn1c(N)c(C(=O)NC2CCCCC2)c2nc3ccccc3nc21,x,x,x,-333,x,x,x
O=C(NN=Cc1c(Cl)cccc1Cl)c1ccc(-n2cnnn2)cc1,x,x,x,-2,x,x,x
O=C(Nc1nc2ccccc2s1)c1ccccc1,8,i,-5,-3,0,105,x
COC(=O)C1SCC2C(=O)N(Cc3ccc(Cl)c(Cl)c3)CC(=O)N21 (centres undefined),-6,i,0,29*,-1,123,21
O=C(O)CC1S/C(=N/N=Cc2ccc(-c3ccccc3[N+](=O)[O-])o2)NC1=O (centres undefined),x,x,x,26*,x,x,28
CCCC=NNC(=O)c1cccc(Br)c1,x,x,x,0,x,x,x
C=CCn1c(SCC(=O)Nc2ccc(C(=O)O)cc2)nc2sc(C)c(C)c2c1=O,-2,x,4,3,1,87,x
C[C@@]12CCC=C[C@H]1[C@H](c1ccc3ccccc3c1/C=C/c1ccccc1)N(Cc1ccccc1)C2=O,2,i,-2,0,-1,90,x
Cc1ccccc1-n1c(=O)cc(N2CCc3ccccc3C2)[nH]c1=O,-7,i,-2,27*,0,97,32
CCNC(=S)NN=C(C)c1ccc2ccccc2c1,x,x,x,5,x,x,x
Cn1c(=O)c2c(nc(Br)n2CC=NNC(N)=S)n(C)c1=O,x,x,x,5,x,x,x
COc1cc(/C=C(\C#N)C(=O)Nc2ccccc2F)ccc1OCCN1CCOCC1,0,i,-3,6,-2,102,x
S=c1[nH]c(-c2ccccc2)cn1N=Cc1ccncc1,x,x,x,6,x,x,x
COc1cc(/C=C(\NC(=O)c2ccccc2)C(=O)Nc2cccc(O)c2)c([N+](=O)[O-])cc1OC,3,i,-3,51*,0,99,5
O=C1C=C(N(CCO)Cc2ccccc2)c2ccccc2C1=O,x,i,x,92*,x,x,111*
CCOc1ccccc1C=NNC(=O)c1cccc(S(=O)(=O)N(CC)CC)c1,x,x,x,2,x,x,x

# High-throughput results (PubChem)
